Three molecules from publication PMC2889702 (ACS chemical neuroscience, 2010) can be followed below.

What all share (type): cell-based
One assay concerns the target rat mGluR1 (Rattus norvegicus, UniProt P23385). In a few lines: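 Rat mGluR1 stably expressed in BHK cells. Test compound run as a full 1:3 serial-dilution concentration–response, top final concentration 30 μM. Cells preincubated ~2.5 min with compound, then given an EC20 glutamate concentration, then EC80 glutamate 2 min later. Antagonism taken as blockade of the EC80 response. Data normalized to percent maximal glutamate response.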

In assay [1] the target is T1, human mGluR4 (Homo sapiens, UniProt Q14833). Particulars: compared to (−)-PHCCC.
T1 sequence (Q14833 33-912): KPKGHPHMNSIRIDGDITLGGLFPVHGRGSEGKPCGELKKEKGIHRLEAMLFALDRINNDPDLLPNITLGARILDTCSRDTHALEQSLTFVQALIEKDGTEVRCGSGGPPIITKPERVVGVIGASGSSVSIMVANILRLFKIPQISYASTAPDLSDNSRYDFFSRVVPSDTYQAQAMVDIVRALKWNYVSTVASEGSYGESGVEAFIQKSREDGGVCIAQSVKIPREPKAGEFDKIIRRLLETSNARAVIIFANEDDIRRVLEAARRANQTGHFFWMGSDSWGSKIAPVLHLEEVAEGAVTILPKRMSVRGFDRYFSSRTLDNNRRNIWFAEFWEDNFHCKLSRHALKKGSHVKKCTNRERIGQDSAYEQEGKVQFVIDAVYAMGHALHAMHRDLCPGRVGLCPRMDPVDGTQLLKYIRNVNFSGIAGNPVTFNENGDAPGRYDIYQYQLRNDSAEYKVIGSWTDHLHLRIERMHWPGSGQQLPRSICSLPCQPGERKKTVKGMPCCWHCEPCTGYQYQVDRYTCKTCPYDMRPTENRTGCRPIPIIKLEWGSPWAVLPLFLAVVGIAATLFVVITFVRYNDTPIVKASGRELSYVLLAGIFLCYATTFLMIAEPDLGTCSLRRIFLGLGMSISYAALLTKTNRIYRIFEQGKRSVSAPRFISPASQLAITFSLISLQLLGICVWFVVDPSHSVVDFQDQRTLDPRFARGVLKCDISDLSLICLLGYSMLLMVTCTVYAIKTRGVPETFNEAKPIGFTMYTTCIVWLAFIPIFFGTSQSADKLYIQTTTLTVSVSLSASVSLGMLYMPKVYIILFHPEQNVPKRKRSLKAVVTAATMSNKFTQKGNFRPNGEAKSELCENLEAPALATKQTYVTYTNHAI
Another assay deals with other mGluR subtypes. Put plainly: selectivity against all of the mGluR subtypes. The following applies: 10 μM compound. In short, it runs like this: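 Rat mGluR2, -3, -7, -8 and human mGluR6 were stably expressed in HEK cells coexpressing GIRK1/2. Rat mGluR5 was in HEK cells and rat mGluR1 in BHK cells. Cells received 10 μM final test compound or vehicle, then a full agonist concentration-response (glutamate; L-AP4 for mGluR7). mGluR1 instead: 1:3 compound series to 30 μM top final, EC20 then EC80 glutamate, blockade of EC80 response. Normalized to % Glu Max, triplicate.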

The target in assay [2] is T1, human mGluR4. Briefly: calcium mobilization potency assay. Particulars: for fold increase in potency against hmGluR4: compared to PHCCC / (−)-PHCCC. On the technique in general: A change in cytosolic calcium serves as a functional read-out for many receptors and channels.

“Also recorded” adds a separate entry of the source.

Sequence of rat mGluR1 (P23385 19-1199): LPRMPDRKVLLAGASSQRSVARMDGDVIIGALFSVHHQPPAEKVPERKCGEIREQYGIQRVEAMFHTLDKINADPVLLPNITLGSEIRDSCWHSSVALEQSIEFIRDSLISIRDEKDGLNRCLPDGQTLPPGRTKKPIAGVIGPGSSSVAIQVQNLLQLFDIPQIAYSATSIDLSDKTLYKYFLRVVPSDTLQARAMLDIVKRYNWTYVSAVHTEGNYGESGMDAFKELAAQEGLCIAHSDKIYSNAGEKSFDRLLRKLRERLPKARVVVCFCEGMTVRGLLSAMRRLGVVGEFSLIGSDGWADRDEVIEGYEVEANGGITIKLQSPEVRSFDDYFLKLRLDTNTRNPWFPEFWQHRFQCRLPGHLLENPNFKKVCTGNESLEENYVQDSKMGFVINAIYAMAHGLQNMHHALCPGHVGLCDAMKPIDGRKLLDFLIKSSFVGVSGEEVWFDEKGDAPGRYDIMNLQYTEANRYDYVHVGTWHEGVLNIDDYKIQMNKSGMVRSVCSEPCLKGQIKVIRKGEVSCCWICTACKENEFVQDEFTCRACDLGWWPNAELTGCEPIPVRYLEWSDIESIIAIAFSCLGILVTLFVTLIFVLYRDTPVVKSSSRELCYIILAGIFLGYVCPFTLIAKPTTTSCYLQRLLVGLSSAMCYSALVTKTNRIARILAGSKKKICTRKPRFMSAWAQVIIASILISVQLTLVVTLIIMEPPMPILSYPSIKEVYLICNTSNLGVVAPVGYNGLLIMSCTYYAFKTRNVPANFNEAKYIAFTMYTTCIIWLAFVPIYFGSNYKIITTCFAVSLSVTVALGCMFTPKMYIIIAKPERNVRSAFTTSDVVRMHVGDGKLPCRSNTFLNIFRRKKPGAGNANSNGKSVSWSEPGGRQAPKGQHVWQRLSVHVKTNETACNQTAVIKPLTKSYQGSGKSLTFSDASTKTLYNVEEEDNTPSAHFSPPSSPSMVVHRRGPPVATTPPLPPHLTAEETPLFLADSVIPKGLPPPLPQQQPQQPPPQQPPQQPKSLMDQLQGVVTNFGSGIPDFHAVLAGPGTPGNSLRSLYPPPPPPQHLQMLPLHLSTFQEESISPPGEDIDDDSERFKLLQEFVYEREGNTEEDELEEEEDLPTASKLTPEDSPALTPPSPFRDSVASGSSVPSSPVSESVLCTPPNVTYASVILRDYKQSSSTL

Turning to `O=C(Nc1ccccc1)C12CC1/C(=N\O)c1ccccc1O2` (racemic) [(±)-PHCCC, PHCCC], the “% Glu Max (mGluR1)” value at rat mGluR1 (rat mGluR1, normalized to percent maximal glutamate response) turned out to be 23%. Further, the IC50 (in general, the point on the concentration scale where inhibition reaches its midpoint) on rat mGluR1 (read-out: mGluR1 IC50) worked out at 2.1 µM.
`O=C(Nc1ccccn1)C12CC1/C(=N\O)c1ccccc1O2` (single isomer, unassigned; (-)) [(−)-10c]: the “fold enhancement in efficacy” value at human mGluR4 [1] is given as 2 fold. In addition, the “activity against the other mGluR subtypes tested” value in the assay with other mGluR subtypes was “devoid of activity”. Moreover, the “agonist activity of compound added alone” value at human mGluR4 [2] (30 μM compound alone, before glutamate addition, calcium mobilization) is listed as “do not exhibit agonist activity; also recorded: only act in the presence of glutamate”. Moreover, the “agonist activity of compound added alone at higher concentrations” value at human mGluR4 [2] (>30 μM compound alone, data not shown) is “some intrinsic agonist activity”. Besides, the “fold increase in potency against hmGluR4” value was greater than 4 fold at human mGluR4 [2] (listed as 10c) and 4 fold on human mGluR4 [2] (listed as (-)-10c).
Consider `O=C(Nc1ccccn1)C12CC1/C(=N\O)c1ccccc1O2` (stereo not shown) [Compound 5i, (E)-7-(Hydroxyimino)-N-(pyridin-2-yl)-1,1a,7,7a-tetrahydrocyclopropa[b]chromene-1a-carboxamide], for which the mGluR1 activity result on rat mGluR1 (result in words, NAM=negative allosteric modulator) is given as “devoid of any mGluR1 activity”. Besides, the EC50 – broadly, the concentration at which the effect is half-maximal – on human mGluR4 [2] came out at 0.87 µM.
